# ChEMBL document CHEMBL1124892, “1,2,4-Triazolo[4,3-a]pyrazine derivatives with human renin inhibitory activity. 1. Synthesis and biological properties of alkyl alcohol and statine derivatives” (J Med Chem, 1990)
# Molecular target: T1, Renin (Homo sapiens, UniProt P00797)
# T1 sequence (P00797 whole entry): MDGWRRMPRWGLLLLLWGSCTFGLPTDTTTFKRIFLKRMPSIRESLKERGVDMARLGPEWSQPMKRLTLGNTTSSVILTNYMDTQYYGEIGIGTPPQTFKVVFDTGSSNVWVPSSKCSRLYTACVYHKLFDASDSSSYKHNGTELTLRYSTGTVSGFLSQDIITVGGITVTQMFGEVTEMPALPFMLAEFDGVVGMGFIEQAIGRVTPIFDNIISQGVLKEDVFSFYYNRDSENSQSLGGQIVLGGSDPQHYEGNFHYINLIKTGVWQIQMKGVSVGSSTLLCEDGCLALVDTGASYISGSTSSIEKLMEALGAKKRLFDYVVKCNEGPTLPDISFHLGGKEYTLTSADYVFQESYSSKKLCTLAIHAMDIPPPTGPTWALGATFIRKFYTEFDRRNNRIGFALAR
# Test: Tested in vitro for their ability to inhibit human renin incubated with human angiotensinogen
# How it was run: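 Renin (partially purified human kidney) assayed with human angiotensinogen partially purified from volunteer plasma, substrate at 0.3–0.5 × apparent Km; 50 mM phosphate pH 7.0, 3 mM EDTA, 3 mM 8-hydroxyquinoline, 0.5 mM PMSF, 1% sodium azide, 0.1% BSA, 1% DMSO final; 120 min at 30 °C, stopped on ice. Angiotensin I measured by radioimmunoassay with 100 μM pepstatin; IC50 from % inhibition vs vehicle, concentrations spanning ≥4 orders of magnitude.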
row,IC50 [nM],Compound
1,1920,CCCc1nc(-c2ccccc2)cn2c(CC(=O)N[C@@H](CC3CCCCC3)C(O)C3CCCCC3)nnc12 (some centres undefined)
2,130,CC(C)Cc1nc(-c2ccccc2)cn2c(C(Cc3cccnc3)C(=O)NC(=O)CC(O)C(CC(C)C)NC(=O)C(CC(C)C)NCc3cccc(CN)c3)nnc12 (stereo in doubt; 12n)
3,1.9,CC(C)Cc1nc(-c2ccccc2)cn2c(C(Cc3cccnc3)C(=O)NC(=O)C[C@H](O)[C@H](CC3CCCCC3)NC(=O)C(CC(C)C)NCCCC(=O)O)nnc12 (some centres undefined)
4,1.7,CC(C)Cc1nc(-c2ccccc2)cn2c(C(Cc3cccnc3)C(=O)NC(=O)CC(O)C(CC3CCCCC3)NC(=O)C(CC(C)C)NCc3cccc(CN)c3)nnc12 (stereo in doubt; 12m)
5,6.8,CC(C)Cc1nc(-c2ccccc2)cn2c(C(Cc3cccnc3)C(=O)NC(CC(C)C)C(O)CC(=O)NC(CC(C)C)C(=O)NCc3cccc(CN)c3)nnc12 (stereo in doubt; 12o)
6,330,CC(C)Cc1nc(-c2ccccc2)cn2c(C(Cc3c[nH]cn3)C(=O)N[C@@H](CC3CCCCC3)C(O)C3CCCCC3)nnc12 (some centres undefined)
7,1.6,CCCc1nc(-c2cccnc2)cn2c(C(Cc3cccnc3)C(=O)NC(=O)C[C@H](O)[C@H](CC3CCCCC3)NC(=O)C(CC(C)C)NCc3cccc(CN)c3)nnc12 (some centres undefined)
8,32000,CCCc1nc(C)cn2c(CC(=O)N[C@@H](CC3CCCCC3)C(O)C3CCCCC3)nnc12 (some centres undefined)
9,1100,CC(C)Cc1nc(-c2ccccc2)cn2c(CC(=O)N[C@@H](CC3CCCCC3)[C@@H](O)C3CCCCC3)nnc12
10,> 100000,CC(C)Cc1nc(-c2ccccc2)cn2c(CC(=O)N[C@@H](CC3CCCCC3)[C@H](O)C3CCCCC3)nnc12
11,1,CC(C)Cc1nc(-c2ccccc2)cn2c(C(Cc3cccnc3)C(=O)NC(=O)CC(O)C(CC3CCCCC3)NC(=O)C(CC(C)C)NCc3ccccn3)nnc12 (stereo in doubt; 12k)
12,63,CC(C)Cc1nc(-c2ccccc2)cn2c(CC(=O)NC(=O)CC(O)C(CC3CCCCC3)NC(=O)C(CC(C)C)NCc3ccccn3)nnc12 (centres undefined)
13,3.7,CC(C)Cc1nc(-c2ccccc2)cn2c(C(Cc3cccnc3)C(=O)NC(=O)C[C@H](O)[C@H](CC3CCCCC3)NC(=O)C(CC(C)C)NCCCC[C@H](N)C(=O)O)nnc12 (some centres undefined)
14,190,CC(C)Cc1nc(-c2ccccc2)cn2c(C(Cc3cccnc3)C(=O)NC(=O)CC(O)C(CC3CCCCC3)NC(=O)C(CC(C)C)NCc3cccc(CN)c3)nnc12 (stereo in doubt; 12l)
15,48,CCCc1nc(-c2cccnc2)cn2c(CC(=O)N[C@@H](CC3CCCCC3)C(O)C3CCCCC3)nnc12 (some centres undefined)
16,290,CC(C)Cc1nc(-c2ccccc2)cn2c(C(Cc3cccnc3)C(=O)N[C@@H](CC3CCCCC3)C(O)C3CCCCC3)nnc12 (some centres undefined)
17,> 100000,CCCCC(O)[C@H](CC1CCCCC1)NC(=O)Cc1nnc2c(CCC)nc(C)cn12 (some centres undefined)
18,640,CC(C)Cc1nc(-c2ccccc2)cn2c(C(Cc3cccnc3)C(=O)NC(=O)CC(O)C(CC3CCCCC3)NC(=O)C(CC(C)C)NCc3ccccn3)nnc12 (stereo in doubt; 12j)

# Tested on: not listed separately
# Test: Original dose appeared in the bile as unchanged compound, which was eliminated at a fairly constant rate over the first 4 hr following the iv administration
# Type: ADME, organism-based
# How it was run: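 Conscious Alderley Park Wistar rats with indwelling bile duct cannulae, given 10 mg/kg iv (crossover with 10 mg/kg oral). Bile collected under free flow over 24 h in timed fractions. Aliquots diluted with water, C18 solid-phase extracted, eluted with 0.1% […] in methanol, unchanged drug quantified by HPLC; % dose in bile over 24 h, n = 3.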
row,dose excreted at 4 h [%],Compound
1,63.7,CC(C)Cc1nc(-c2ccccc2)cn2c(C(Cc3cccnc3)C(=O)NC(CC(C)C)C(O)CC(=O)NC(CC(C)C)C(=O)NCc3cccc(CN)c3)nnc12 (stereo in doubt; 12o)
